Reference: ChEMBL document CHEMBL2311498, “Sulfonylureas have antifungal activity and are potent inhibitors of Candida albicans acetohydroxyacid synthase” (J Med Chem, 2013)
Converted amounts (≈) assume the structure as drawn. The source made the active and inactive calls. The calls are words filed in the database; no cut-off is given here.

Experiments:
Candida albicans [1] = assay: Antifungal activity against Candida albicans after 72 hrs by broth microdilution method; type: functional
[2] = Inhibition of Candida albicans acetohydroxyacid synthase catalytic domain expressed in Escherichia coli by colorimetric method
Outline: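 Catalytic subunit, His6-tagged, expressed in E. coli Rosetta and purified on Ni affinity resin with FAD present. Single-point colorimetric assay in 250 mM potassium phosphate pH 6.4 with 50 mM pyruvate, 10 mM MgCl2, 1 mM ThDP and 10 μM FAD, 30 °C for 30 min. Acid decarboxylation to acetoin, creatine/α-naphthol colour read at A525. Duplicates at 10–12 inhibitor levels, Ki from nonlinear fit, tight-binding equation where needed.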

Saccharomyces cerevisiae = assay: Antifungal activity against Saccharomyces cerevisiae after 72 hrs by broth microdilution assay; type: functional
Outline: (§1)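 Broth microdilution in YNB supplemented with 0.5% glucose and 100 mM ammonium sulfate, with compounds serially diluted from DMSO solutions. Inoculum came from single colonies of 48 h plates suspended in water, adjusted by 530 nm turbidity to 1 × 10^6 to 5 × 10^6 CFU/mL, then diluted to about 10^4 CFU/mL. Incubated at 35 °C with visual readings at 24, 48 and 72 h. MIC50/90 is the concentration giving 50%/90% growth inhibition; MIC50 is the mean of three measurements.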

[3] = Toxicity in po dosed rat; type: organism-based; details: in vivo
Candida albicans [4] = assay: Antifungal activity against Candida albicans after 72 hrs by disk diffusion method; type: functional
Outline: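 Screened by disk diffusion: 10 μL of compound in DMSO applied to a disk on plates inoculated with yeast. Plates were incubated at 35 °C, and inhibition-zone diameters were measured at 24, 48 and 72 h against a DMSO control disk.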

[5] = Toxicity in id dosed rabbit; type: organism-based, Oryctolagus cuniculus; details: in vivo
Candida albicans [6] = assay: Antifungal activity against Candida albicans after 24 hrs by broth microdilution assay; type: functional; outline: as §1

Structure (SMILES)	MIC50 (Candida albicans [1])	MIC90 (Candida albicans [1]) [µM]	Ki ([2]; read-out: Ki) [nM]	also measured
COc1cc(Br)nc(NC(=O)NS(=O)(=O)c2ccccc2C(=O)OCCO[Si](C)(C)C(C)(C)C)n1	> 25 µM	> 25	49.8	
COC(=O)c1ccccc1S(=O)(=O)NC(=O)Nc1nc(Cl)cc(OC)n1	3 µM (≈ 1.2 µg/mL)	6.25 (≈ 2.51 µg/mL)	7.1	
CCOC(=O)c1ccccc1S(=O)(=O)NC(=O)Nc1nc(Br)cc(OC)n1	0.7 µM (≈ 0.321 µg/mL)	1.56 (≈ 0.716 µg/mL)	4.1	
COC(=O)c1ccccc1S(=O)(=O)NC(=O)Nc1nc(I)cc(OC)n1	1 µM (≈ 0.492 µg/mL)	3.13 (≈ 1.54 µg/mL)	3.9	
COc1cc(Cl)nc(NC(=O)NS(=O)(=O)c2ccccc2C(=O)OCCO)n1	> 25 µM	> 25	65	
CCOC(=O)c1ccccc1S(=O)(=O)NC(=O)Nc1nc(Cl)cc(OC)n1 [CHLORIMURON ETHYL]	2 µM (≈ 0.83 µg/mL)		7	MIC50 (Saccharomyces cerevisiae): 19.5 µM (≈ 8.09 µg/mL); LD50 [3]: > 4000 mg/kg; diameter of the inhibition zone (DIZ) (Candida albicans [4]): 25 mm; LD50 [5]: > 2000 mg/kg
COC(=O)c1ccccc1S(=O)(=O)NC(=O)Nc1nc(Br)cc(OC)n1	1 µM (≈ 0.445 µg/mL)	6.25 (≈ 2.78 µg/mL)	3.8	
COc1cc(Br)nc(NC(=O)NS(=O)(=O)c2ccccc2C(=O)OCCCl)n1	15 µM (≈ 7.41 µg/mL)	> 25		
COc1cc(I)nc(NC(=O)NS(=O)(=O)c2ccccc2C(=O)OCCBr)n1	12 µM (≈ 7.02 µg/mL)	> 25	26	
COc1cc(I)nc(NC(=O)NS(=O)(=O)c2ccccc2C(=O)OCCO[Si](C)(C)C(C)(C)C)n1	> 25 µM	> 25	13	
CCOc1ccccc1OS(=O)(=O)NC(=O)Nc1nc(OC)cc(OC)n1 [ETHOXYSULFURON]	2 µM (≈ 0.797 µg/mL)		20	MIC50 (Saccharomyces cerevisiae): 13 µM (≈ 5.18 µg/mL); diameter of the inhibition zone (DIZ) (Candida albicans [4]): 30 mm
CCOc1nc(NC)nc(NC(=O)NS(=O)(=O)c2ccccc2C(=O)OC)n1 [ETHAMETSULFURON METHYL]	inactive		656	MIC50 (Saccharomyces cerevisiae): inactive
COc1cc(Br)nc(NC(=O)NS(=O)(=O)c2ccccc2C(=O)OCCI)n1	> 25 µM	> 25	270	
COc1cc(I)nc(NC(=O)NS(=O)(=O)c2ccccc2C(=O)OCCCl)n1	4 µM (≈ 2.16 µg/mL)	12.7 (≈ 6.87 µg/mL)	13.3	
COc1cc(Cl)nc(NC(=O)NS(=O)(=O)c2ccccc2C(=O)OCCCl)n1	15 µM (≈ 6.74 µg/mL)	> 25	62	
COC(=O)c1ccccc1S(=O)(=O)NC(=O)Nc1nc(C)cc(C)n1 [SULFOMETURON METHYL]	inactive		634	MIC50 (Saccharomyces cerevisiae): 19.5 µM (≈ 7.11 µg/mL)
COc1cc(I)nc(NC(=O)NS(=O)(=O)c2ccccc2C(=O)OCCI)n1	12 µM (≈ 7.59 µg/mL)	25 (≈ 15.8 µg/mL)	93	
COc1cc(Br)nc(NC(=O)NS(=O)(=O)c2ccccc2C(=O)OCCO)n1	> 25 µM	> 25	27	
COC(=O)c1ccccc1CS(=O)(=O)NC(=O)Nc1nc(OC)cc(OC)n1 [BENSULFURON METHYL]	62 µM (≈ 25.4 µg/mL)		31	MIC50 (Saccharomyces cerevisiae): 20.8 µM (≈ 8.54 µg/mL)
CCOC(=O)c1cnn(C)c1S(=O)(=O)NC(=O)Nc1nc(OC)cc(OC)n1 [PYRAZOSULFURON ETHYL]	62 µM (≈ 25.7 µg/mL)		66	MIC50 (Saccharomyces cerevisiae): 41.7 µM (≈ 17.3 µg/mL)
COc1cc(Br)nc(NC(=O)NS(=O)(=O)c2ccccc2C(=O)OCCBr)n1	> 25 µM	> 25	65	
OC(Cn1cncn1)(Cn1cncn1)c1ccc(F)cc1F [FLUCONAZOLE]				MIC50 (Candida albicans [6]): 0.93 µg/mL (≈ 3.04 µM)
COc1cc(Cl)nc(NC(=O)NS(=O)(=O)c2ccccc2C(=O)OCCBr)n1	> 25 µM	> 25	257	
CCOC(=O)c1ccccc1S(=O)(=O)NC(=O)Nc1nc(I)cc(OC)n1	0.6 µM (≈ 0.304 µg/mL)	1.56 (≈ 0.79 µg/mL)	3.8	diameter of the inhibition zone (DIZ) (Candida albicans [4]): 35 mm
COc1cc(Cl)nc(NC(=O)NS(=O)(=O)c2ccccc2C(=O)OCCI)n1	> 25 µM	> 25	1200	
COc1nc(C)nc(NC(=O)NS(=O)(=O)c2ccccc2Cl)n1 [CHLORSULFURON]	156 µM (≈ 55.8 µg/mL)		434	MIC50 (Saccharomyces cerevisiae): 117 µM (≈ 41.9 µg/mL)
COc1cc(Cl)nc(NC(=O)NS(=O)(=O)c2ccccc2C(=O)OCCO[Si](C)(C)C(C)(C)C)n1	> 25 µM	> 25		Ki [2]: Not Active
COc1cc(I)nc(NC(=O)NS(=O)(=O)c2ccccc2C(=O)OCCO)n1	> 25 µM	> 25	15	
COC(=O)c1ccccc1S(=O)(=O)NC(=O)N(C)c1nc(C)nc(OC)n1 [TRIBENURON METHYL]	inactive		1640	MIC50 (Saccharomyces cerevisiae): inactive
